# Source: ChEMBL document CHEMBL1687886, “N-cyclic bay-substituted perylene G-quadruplex ligands have selective antiproliferative effects on cancer cells and induce telomere damage” (J Med Chem, 2011)
# Active and inactive are the calls of the source. The calls are words filed in the database; no cut-off is given here.
# Legend:
# PC-3 = assay: Antiproliferative activity against human PC3 after 2 to 8 days by trypan blue assay; assay type: functional, cell-based
# Summary of the method: (§1)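 Cells seeded at 5 ×10^4 per dish; compounds freshly dissolved and added to the medium 24 h after plating, at 0.5 μM or 3 μM (3 μM only for one derivative). Cell number by Coulter counting and viability by trypan blue exclusion daily, day 1 to day 8. Growth inhibition of treated vs untreated cells calculated at days 2, 4, 6 and 8. Representative experiments in quintuplicate, SD shown.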
# Nucleic Acid [1] = assay: Binding affinity to human 21-TT G-quadruplex DNA structure assessed as second step association constant by electrospray ionization mass spectrometry; assay type: nucleic-acid assay
# Summary of the method: (§2)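 ESI-MS in 150 mM ammonium acetate; DNA 5 μM final (per duplex or quadruplex unit); ligand at drug/DNA ratios 0.5 to 4. Methanol (15%) added just before injection, after binding equilibrium. K1 and K2 for 1:1 and 2:1 complexes, and % bound DNA, taken from relative peak intensities assuming equal response factors. At least three repeats.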
# Nucleic Acid [2] = assay: Binding affinity to human DK66 duplex DNA structure assessed as second step association constant by electrospray ionization mass spectrometry; assay type: nucleic-acid assay; summary of the method: as §2
# Nucleic Acid [3] = assay: Stabilization of 21-mer human F21T G4-telomeric quadruplex assessed as change in melting temperature at 1 uM by FRET assay; assay type: nucleic-acid assay
# Nucleic Acid [4] = assay: Binding affinity to human 21-TT G-quadruplex DNA structure assessed as bound DNA at 5:5 DNA to drug ratio by electrospray ionization mass spectrometry; assay type: nucleic-acid assay; summary of the method: as §2
# Nucleic Acid [5] = assay: Binding affinity to human 21-TT G-quadruplex DNA structure assessed as bound DNA at 5:10 DNA to drug ratio by electrospray ionization mass spectrometry; assay type: nucleic-acid assay; summary of the method: as §2
# Nucleic Acid [6] = assay: Binding affinity to human DK66 duplex DNA structure assessed as bound DNA at 5:20 DNA to drug ratio by electrospray ionization mass spectrometry; assay type: nucleic-acid assay; summary of the method: as §2
# Nucleic Acid [7] = assay: Binding affinity to human 21-TT G-quadruplex DNA structure at 1:5 DNA to calf thymus DNA ratio by competitive inhibition assay; assay type: nucleic-acid assay; parameters: concentration or dose not given beside the values
# Summary of the method: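 ESI-MS competition: quadruplex DNA and ligand each 5 μM final, plus calf thymus DNA at duplex/quadruplex ratios 1 and 5 (by phosphate concentration), in ammonium acetate. Percentage bound quadruplex and normalized bound quadruplex (N%) measured by mass spectrometry. SD over at least three independent experiments.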
# BJ [8] = assay: Induction of DNA damage response in human BJ cells expressing SV40 early region EHLT assessed as phosphorylation of […] after 24 hrs by immunofluorescence method; assay type: functional, cell-based
# Summary of the method: (§3)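 BJ-EHLT and BJ-hTERT fibroblasts exposed to a range of concentrations for 24 h. Fixed in 2% formaldehyde, permeabilized in 0.25% Triton X-100, immunostained for γ-H2AX and 53BP1. Percentage of positive cells scored. Three independent experiments, SD.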
# BJ [9] = assay: Induction of telomere dysfunction induced foci n human BJ cells expressing SV40 early protein EHLT assessed as increase in gamma H2AX/TRF1 co-localization at 1 uM by Deconvolution microscopy; assay type: functional
# Summary of the method: (§4)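 BJ-EHLT cells stained for TRF1 together with γ-H2AX or 53BP1 and imaged by deconvolution microscopy. Cells with four or more γ-H2AX/TRF1 foci scored as TIF positive; percentage of TIF-positive cells and mean TIFs per nucleus recorded. Mean of three experiments, SD.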
# BJ [10] = assay: Induction of telomere dysfunction induced foci n human BJ cells expressing SV40 early protein EHLT assessed as increase in gamma H2AX/TRF1 co-localization by Deconvolution microscopy; assay type: functional, cell-based; summary of the method: as §4
# BJ [11] = assay: Delocalization of POT1 protein from […] in human BJ cells expressing SV40 early protein EHLT after 24 hrs by chromatin immunoprecipitation assay; assay type: functional, cell-based
# Summary of the method: (§5)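 BJ-EHLT cells treated 24 or 72 h. Formaldehyde-crosslinked chromatin immunoprecipitated with anti-TRF1, anti-TRF2 or anti-POT1; β-actin antibody as negative control. Precipitates blotted and probed for telomeric repeats (ALU probe as nonspecific). Densitometry gives percentage of precipitated DNA relative to input (10% and 1%). Four independent experiments, SD.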
# BJ [12] = assay: Delocalization of POT1 protein from […] in human BJ cells expressing SV40 early protein EHLT after 72 hrs by chromatin immunoprecipitation assay; assay type: functional, cell-based; summary of the method: as §5
# BJ [13] = assay: Delocalization of TRF1 protein from […] in human BJ cells expressing SV40 early protein EHLT by chromatin immunoprecipitation assay; assay type: functional, cell-based; summary of the method: as §5
# BJ [14] = assay: Antiproliferative activity against human BJ cells expressing SV40 early region EHLT at 0.5 uM after 24 hrs by Coulter counter method; assay type: functional, cell-based; conditions: TDE = time-dependent effect, in the assay text read “after 2 to 8 days” for “after 24 hrs”; summary of the method: as §1
# BJ [15] = assay: Growth inhibition of human BJ cells expressing SV40 early region EHLT at 0.5 uM on day 8 by trypan blue assay; assay type: functional; conditions: 192 h, read-out: GI; summary of the method: as §1
# BJ [16] = assay: Antiproliferative activity against human BJ cells expressing TERT at 3 uM after 2 to 8 days by trypan blue assay; assay type: functional, cell-based; conditions: 0.5 uM, in the assay text read “at 0.5 uM” for “at 3 uM”; summary of the method: as §1
# BJ [17] = assay: Cell cycle arrest in human BJ cells expressing TERT assessed as accumulation at G0/G1 stage at 0.5 uM after 24 hrs by propidium iodide staining based flow cytometry (reference value: 61%); assay type: ADME
# BJ [18] = assay: Cell cycle arrest in human BJ cells expressing TERT assessed as accumulation at S stage at 0.5 uM after 72 hrs by propidium iodide staining based flow cytometry (reference value: 10%); assay type: ADME
# BJ [19] = assay: Cell cycle arrest in human BJ cells expressing TERT assessed as accumulation at G2/M stage at 0.5 uM after 72 hrs by propidium iodide staining based flow cytometry (reference value: 5%); assay type: ADME
# BJ [20] = assay: Cell cycle arrest in human BJ cells expressing TERT assessed as accumulation at S stage at 0.5 uM after 96 hrs by propidium iodide staining based flow cytometry (reference value: 9%); assay type: ADME
# BJ [21] = assay: Cell cycle arrest in human BJ cells expressing TERT assessed as accumulation at G2/M stage at 0.5 uM after 96 hrs by propidium iodide staining based flow cytometry (reference value: 4%); assay type: ADME
# [22] = biological target: Telomerase reverse transcriptase (Homo sapiens, UniProt O14746); assay: Inhibition of human Telomerase activity in cell free system by TRAP assay
# Telomerase reverse transcriptase, sequence (O14746 whole entry): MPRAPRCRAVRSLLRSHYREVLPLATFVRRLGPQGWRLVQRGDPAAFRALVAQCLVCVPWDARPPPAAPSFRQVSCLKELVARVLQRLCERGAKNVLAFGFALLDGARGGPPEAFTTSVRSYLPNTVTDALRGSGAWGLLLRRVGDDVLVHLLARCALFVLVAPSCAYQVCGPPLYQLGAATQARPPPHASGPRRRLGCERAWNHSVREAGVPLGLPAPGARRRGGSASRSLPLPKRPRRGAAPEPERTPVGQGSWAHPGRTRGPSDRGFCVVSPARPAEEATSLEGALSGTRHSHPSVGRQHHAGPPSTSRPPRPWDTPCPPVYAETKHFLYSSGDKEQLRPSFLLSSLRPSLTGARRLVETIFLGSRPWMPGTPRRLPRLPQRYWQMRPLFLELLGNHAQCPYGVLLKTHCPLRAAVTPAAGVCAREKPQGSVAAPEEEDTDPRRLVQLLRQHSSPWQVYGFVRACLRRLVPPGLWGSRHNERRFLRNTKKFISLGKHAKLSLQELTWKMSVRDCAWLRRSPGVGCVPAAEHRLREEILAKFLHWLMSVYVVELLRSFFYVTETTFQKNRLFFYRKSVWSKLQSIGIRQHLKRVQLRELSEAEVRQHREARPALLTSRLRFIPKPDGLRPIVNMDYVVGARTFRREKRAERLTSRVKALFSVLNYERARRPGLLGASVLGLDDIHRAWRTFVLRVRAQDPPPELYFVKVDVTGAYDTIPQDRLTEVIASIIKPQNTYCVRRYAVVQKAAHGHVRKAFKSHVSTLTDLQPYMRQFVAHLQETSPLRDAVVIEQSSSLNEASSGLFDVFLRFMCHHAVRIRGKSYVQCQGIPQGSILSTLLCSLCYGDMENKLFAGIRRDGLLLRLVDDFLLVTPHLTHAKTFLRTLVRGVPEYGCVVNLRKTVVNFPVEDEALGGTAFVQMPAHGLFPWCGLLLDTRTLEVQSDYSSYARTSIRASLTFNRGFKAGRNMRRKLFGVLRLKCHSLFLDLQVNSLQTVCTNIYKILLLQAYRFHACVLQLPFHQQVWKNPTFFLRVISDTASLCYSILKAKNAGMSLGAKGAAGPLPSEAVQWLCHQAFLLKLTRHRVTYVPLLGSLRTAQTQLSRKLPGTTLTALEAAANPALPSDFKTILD
# Summary of the method: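 Cell-free TRAP: protein extract incubated with compound at 1 to 50 μM so telomerase elongates the substrate oligonucleotide. Before PCR, phenol/chloroform/isoamyl-alcohol (50:49:1) extraction removes the ligand and DNA is precipitated overnight at -20 °C. Amplification uses a 36 bp ITAS; products are resolved on 12% PAGE and stained with SYBR Green. Signals are corrected by the no-extract control and normalized to untreated, giving dose-response IC50. Mean of three experiments.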
# BJ [23] = assay: Induction of DNA damage response in human BJ cells expressing human TERT assessed as phosphorylation of […] at 1 uM after 24 hrs by immunofluorescence; assay type: functional, cell-based; summary of the method: as §3
# BJ [24] = assay: Induction of telomere dysfunction induced foci n human BJ cells expressing SV40 early protein EHLT assessed as increase in 53BP1/TRF1 co-localization by Deconvolution microscopy; assay type: functional, cell-based; summary of the method: as §4
smiles,measurement,setting,value
O=C1c2ccc3c4ccc5c6c(cc(N7CCCCC7)c(c7ccc(c2c37)C(=O)N1CCOCCN1CCCCC1)c64)C(=O)N(CCOCCN1CCCCC1)C5=O,Activity,PC-3,Active
same,log Ks,Nucleic Acid [1],5
same,log Ks,Nucleic Acid [2],4.2
same,ΔTm,Nucleic Acid [3],23 °C
same,Activity,Nucleic Acid [4],56%
same,Activity,Nucleic Acid [5],75%
same,Activity,Nucleic Acid [6],21%
same,Activity,Nucleic Acid [7],39%
same,Activity,BJ [8],Active
same,Activity,BJ [9],50%
same,Activity,BJ [10],Active
same,Activity,BJ [11],Active
same,Activity,BJ [12],Active
same,Activity,BJ [13],inactive
same,Activity,BJ [14],tde
same,inhibition of growth at 0.5 µM,BJ [15],50%
same,Activity,BJ [16],Non-toxic
same,Activity,BJ [17],62.8%
same,Activity,BJ [18],7.6%
same,Activity,BJ [19],5.1%
same,Activity,BJ [20],1.5%
same,Activity,BJ [21],2.2%
same,IC50,[22],10 µM
same,Activity,BJ [23],inactive
same,Activity,BJ [24],Active
